# From ChEMBL document CHEMBL1142422, “Affinity purification and characterization of a key enzyme responsible for circadian rhythmic control of nyctinasty in Lespedeza cuneata L” (Bioorg Med Chem, 2008)
# The source made the active and inactive calls. The calls are words filed in the database; no cut-off is given here.
# Assays:
# [1] = Binding affinity to leaf opening factor beta-glucosidase relative to potassium lespedezate; design: unit not given here
# Procedure, shortened: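 Purified LOFG was added to 25 mM acetate pH 4.5 containing 1 mM of each substrate analog, preincubated at 37 °C. The mixture was incubated 2 h at 37 °C, then stopped with 0.1 M Tris-HCl pH 9.0, bringing the pH to 8.0. The released aglycon was quantified by RP-HPLC, and activity was expressed relative to potassium lespedezate.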
# [2] = Activity of leaf opening factor beta-glucosidase at pH 4.5
# Procedure, shortened: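 Purified leaf-opening factor β-glucosidase (LOFG) from L. cuneata leaves, assayed in 25 mM acetate pH 4.5 with potassium lespedezate at four substrate levels. The semicarbazone of the released α-keto acid was trapped with 1 mM semicarbazide and quantified by RP-HPLC after 2 h at 37 °C. Km was taken from a Lineweaver–Burk plot.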
# [3] = Inhibition of Aspergillus niger beta-glucosidase in acetate buffer at pH 6.0
# [4] = Inhibition of Aspergillus niger beta-glucosidase in acetate buffer at pH 5.0
# Procedure, shortened: (§1)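 Commercial glycosidases were preincubated with varied inhibitor amounts for 15 min at 37 °C in 50 mM acetate buffer: pH 5.0 for the β-glucosidases and β-galactosidase, pH 6.8 for α-glucosidase. The matching p-nitrophenyl glycoside was then added, and the reaction was stopped with 0.5 M Na2CO3. p-Nitrophenol was read at 405 nm. Ki came from Lineweaver–Burk plots, and percent inhibition was also scored at 1 mM inhibitor.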
# [5] = Inhibition of Aspergillus niger beta-glucosidase in acetate buffer at pH 4.5
# Procedure, shortened: (§2)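 Aspergillus niger β-glucosidase was preincubated with inhibitor for 15 min at 37 °C before the p-nitrophenyl glucoside was added. Buffers were 25 mM acetate at pH 4.5–5.5 and 25 mM Bis-Tris at pH 6.0. The reaction was stopped with 0.5 M Na2CO3, and released p-nitrophenol was read at 405 nm. Ki was derived from Lineweaver–Burk plots.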
# [6] = test system: Geobacillus stearothermophilus; assay: Inhibition of Bacillus stearothermophilus alpha-glucosidase in acetate buffer at pH 6.8 at 1 mM; procedure, shortened: as §1
# [7] = target: T1, Beta-galactosidase (Aspergillus oryzae) (UniProt Q2U7N3); assay: Inhibition of Aspergillus oryzae beta-galactosidase in acetate buffer at pH 5.0 at 1 mM; procedure, shortened: as §1
# T1 sequence (whole entry): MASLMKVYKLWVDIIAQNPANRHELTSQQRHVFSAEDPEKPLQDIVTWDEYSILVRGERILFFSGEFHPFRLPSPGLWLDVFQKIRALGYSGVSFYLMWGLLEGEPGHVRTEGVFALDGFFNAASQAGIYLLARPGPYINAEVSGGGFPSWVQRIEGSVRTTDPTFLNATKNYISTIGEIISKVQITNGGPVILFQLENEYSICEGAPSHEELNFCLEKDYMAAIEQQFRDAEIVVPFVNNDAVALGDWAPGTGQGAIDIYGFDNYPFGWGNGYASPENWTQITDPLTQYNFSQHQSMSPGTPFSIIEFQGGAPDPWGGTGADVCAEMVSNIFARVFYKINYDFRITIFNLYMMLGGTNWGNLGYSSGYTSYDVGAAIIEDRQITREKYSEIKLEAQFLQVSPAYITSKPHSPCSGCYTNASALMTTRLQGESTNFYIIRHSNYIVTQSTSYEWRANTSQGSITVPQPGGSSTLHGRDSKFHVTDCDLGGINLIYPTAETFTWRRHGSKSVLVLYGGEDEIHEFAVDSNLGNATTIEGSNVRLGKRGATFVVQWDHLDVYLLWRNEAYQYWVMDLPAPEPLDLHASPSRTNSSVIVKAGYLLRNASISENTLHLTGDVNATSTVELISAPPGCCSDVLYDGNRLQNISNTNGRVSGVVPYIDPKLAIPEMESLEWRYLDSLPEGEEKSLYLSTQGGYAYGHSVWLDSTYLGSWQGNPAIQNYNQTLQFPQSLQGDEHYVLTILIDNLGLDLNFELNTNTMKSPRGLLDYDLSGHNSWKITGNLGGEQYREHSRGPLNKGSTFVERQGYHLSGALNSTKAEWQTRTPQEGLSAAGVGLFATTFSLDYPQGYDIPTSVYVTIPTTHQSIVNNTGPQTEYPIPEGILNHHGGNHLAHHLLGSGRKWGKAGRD
# Prunus dulcis = assay: Inhibition of Almond beta-glucosidase in acetate buffer at pH 5.0 at 1 mM; procedure, shortened: as §1
# [8] = Inhibition of Aspergillus niger beta-glucosidase in acetate buffer at pH 5.5; procedure, shortened: as §2
structure (smiles),measurement,setting,value
OC/C(=C\c1ccc(O)cc1)N[C@@H]1O[C@H](CO)[C@@H](O)[C@H](O)[C@H]1O,Activity,[1],113
O=C(O)/C(=C\c1ccc(O)cc1)O[C@@H]1O[C@H](CO)[C@@H](O)[C@H](O)[C@H]1O,Km,[2],548 µM
O=C(O)/C(=C\c1ccc(O)cc1)O[C@@H]1O[C@H](CO)[C@H](O)[C@H](O)[C@H]1O,Activity,[1],0
OCC(=Nc1ccc(O)cc1)N[C@@H]1O[C@H](CO)[C@@H](O)[C@H](O)[C@H]1O,Ki,[3],4.12 µM
same,Ki,[4],1.3 µM
same,Ki,[5],3.5 µM
same,Activity,[6],inactive
same,Activity,[7],inactive
same,inhibition,Prunus dulcis,< 90%
same,Ki,[8],1.33 µM
O=C(O)/C(=C/c1ccc(O)cc1)O[C@@H]1O[C@H](CO)[C@@H](O)[C@H](O)[C@H]1O,Activity,[1],0
O=C(O)C(Cc1ccc(O)cc1)O[C@@H]1O[C@H](CO)[C@@H](O)[C@H](O)[C@H]1O (stereo partly drawn),Activity,[1],26
O=C(O)/C(=C/c1ccc(O)cc1)O[C@@H]1O[C@H](CO)[C@H](O)[C@H](O)[C@H]1O,Activity,[1],0
